Experimental data: publication PMC7305985 (Molecular cell, 2020)

Key:
[1] = test system: KAP1 target genes in HCT116 (CDK9 inhibition); test: RT-qPCR of KAP1 target genes after flavopiridol treatment; assay type: cell-based; conditions: HCT116, 1 μM, 2 and 4 hr; relative to DMSO, normalized to U6, n=3; Figure 2M
[2] = test system: SMAD2 at KAP1 target gene promoters; test: ChIP-qPCR of SMAD2 after reconstitution; assay type: cell-based; conditions: shKAP1 HCT116 reconstituted, n=3, Figure 6F
Outline: (§1)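 shKAP1 HCT116 cells were transfected with 1 µg epitope-tagged plasmid (PolyJet) and harvested after 48 hr. Cells were crosslinked in 0.5% formaldehyde (10 min, room temperature), quenched with 150 mM glycine and lysed in Farnham buffer at 10×10^6 cells/mL. Beads were washed in RIPA, low-salt, high-salt (500 mM NaCl), LiCl and TE buffers, eluted in NaHCO3/SDS (30 min, 65°C) and de-crosslinked with proteinase K (4 hr, 65°C), then read by qPCR.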

[3] = test system: CDK9 at KAP1 target gene promoters; test: ChIP-qPCR of CDK9 after reconstitution; assay type: cell-based; conditions: shKAP1 HCT116 reconstituted, n=3, Figure 6F
Outline: as §1

CDK9 = test: Co-IP from HCT116 nuclear extracts: CDK9; assay type: binding; conditions: Figure 6B
Outline: (§2)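 Tagged proteins were expressed in HCT116 cells by transfection for 48 hr. Nuclei were released by hypotonic swelling and 27-gauge needle lysis, then extracted for 45 min at 4°C in buffer C brought to 420 mM NaCl. Chromatin was digested with MNase (5 mM CaCl2, 10 min, 37°C). Clarified extract was bound to StrepTactin agarose for 2 hr at 4°C, washed 4X and eluted with desthiobiotin. Blots loaded 1% input.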

[4] = test system: Pol II at KAP1 target gene promoters; test: ChIP-qPCR of Pol II after reconstitution; assay type: cell-based; conditions: shKAP1 HCT116 reconstituted, n=3, Figure 6F
Outline: as §1

[5] = test system: KAP1 target gene promoters; test: FLAG ChIP-qPCR of reconstituted KAP1 proteins; assay type: cell-based; conditions: shKAP1 HCT116, FLAG ChIP-qPCR, % Input, n=3, Figures 5I, 6F
Outline: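 Epitope-tagged KAP1 was re-expressed in shKAP1 HCT116 cells by 1 µg plasmid transfection over 48 hr. Anti-FLAG ChIP used 0.5% formaldehyde crosslinking (10 min) and 150 mM glycine quench. Beads were washed 4 times with each of RIPA, low-salt, high-salt, LiCl and TE buffers. Elution was 30 min at 65°C, de-crosslinking 4 hr at 65°C with proteinase K, and read-out was qPCR.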

SMAD2 = test: AP / IP / co-IP from HCT116 nuclear extracts: SMAD2; assay type: binding; conditions: Figures 3G–3I, 6B
Outline: as §2

[6] = test system: KAP1 target genes in shKAP1 HCT116 cells; test: Reconstitution assay, RT-qPCR of KAP1 target genes; assay type: cell-based
Pol II (RPB1) = test: AP / IP / co-IP from HCT116 nuclear extracts: Pol II; assay type: binding; conditions: MNase, endogenous IP, Figures 2C, 2D, 6B
Outline: as §2

Compound | expression of KAP1 target genes after flavopiridol [1] | promoter recruitment of SMAD2 [2] | promoter recruitment of CDK9 [3] | association with CDK9 in nuclear extracts (CDK9) | promoter recruitment of Pol II [4] | localization to KAP1 target gene promoters [5] | localization to KAP1 target gene promoters ([5]; listed as WT KAP1) | association with SMAD2 in nuclear extracts (SMAD2) | association with SMAD2 in nuclear extracts (SMAD2; listed as WT KAP1) | restoration of KAP1 target gene expression (WT and point mutants) ([6]; shKAP1 HCT116, 48 hr, relative to shNT+GFP, normalized to RPL19, n=3, Figure 5H) | restored expression of all tested genes over GFP-expressing cells ([6]; shKAP1 HCT116, n=3, Figure 6E) | association with Pol II in nuclear extracts (Pol II (RPB1))
CN1CC[C@H](c2c(O)cc(O)c3c(=O)cc(-c4ccccc4Cl)oc23)[C@H](O)C1 [flavopiridol, Flavopiridol] | dampened expression of KAP1 target genes |  |  |  |  |  |  |  |  |  |  | 
KAP1: wild-type KAP1, STREP- or FLAG-tagged |  | only facilitated SMAD2 recruitment to C1 (SMAD2+) gene promoters | facilitate recruitment of Pol II and CDK9 | associates with all three factors | facilitate recruitment of Pol II and CDK9 | able to localize to both C1 (SMAD2+) and C2/C3 (SMAD2-) gene promoters | localized to all tested gene promoters | interactions between ectopically expressed and endogenous proteins | associates with all three factors | restored KAP1 target gene expression | ~ 2 fold | co-purifies with both ectopically expressed and endogenous KAP1
